The text below walks through data of the EternaBench riboswitch data.

For the series, the system named is MS2 coat protein. Put plainly: apparent Kd, MS2 coat protein; higher = weaker binding; RNA-MaP array; FMN 200 µM where present. In outline: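 Designs were transcribed by stalled E. coli RNA polymerase on Illumina sequencing-chip clusters. They were titrated with SNAP-549-labelled MS2 coat protein from 0.7 or 1.5 nM, doubling to 3 µM, in 100 mM Tris-HCl pH 7.5, 80 mM KCl, 4 mM MgCl2, BSA, DTT, yeast tRNA and Tween-20, without and then with constant ligand. The apparent Kd is the median of filtered per-cluster fits after normalisation of green signal to red-channel RNA signal and control-cluster median Fmax.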

Setting [1] is: designed as: OFF switch for flavin mononucleotide, no ligand.
Where [2] appears, read: ligand present: flavin mononucleotide, designed as: OFF switch for flavin mononucleotide.
The mark [3] stands for this setting: designed as: ON switch for flavin mononucleotide, no ligand.
The mark [4] stands for this setting: ligand present: flavin mononucleotide, designed as: ON switch for flavin mononucleotide.

Take “ACUAUACGAGGAUAUACUGACGGGCCUCAGGCGUCCAUCAGACAUGAGGAUCACCCAUGUAGAAGGCGUAUACU”: the apparent Kd – broadly, the concentration giving half-maximal binding under the conditions of the assay – was determined as 85.5 nM under setting [1] and 196 nM under setting [2].

With “GGCUAGUGAGGAUAUACGUGCAGUCCUCAGUCGCCAGUCGGACAUGAGGAUCACCCAUGUAGAAGGUAUCGGCA”, the “apparent Kd” value runs as follows: under setting [1], 35.8 nM; under setting [2], 38.9 nM.

For the sequence “AGCAGACGAGGAUAUAGAUUAAAUGACAUGAGGAUCACCCAUGUGAUCGAUCUAUUUUAUUUAGAAGGUGUCUGCU”, the “apparent Kd” value by setting is: under setting [1], 18.1 nM; under setting [2], 32.3 nM.

On to “ACAUGCAUAGCGAUAUGAUCGAGAGAUCAUGUCGCUAAAUUUAGAAGGACAUGAGGAUCACCCAUGUAGGAUAUGGGAGCAUGU”, for which the “apparent Kd” value under setting [3] is 49.5 nM and the “apparent Kd” value under setting [4] is 10.8 nM.

With “CAUUCCAGGUAGAAGGGAUUACUACAUGAGGAUCACCCAUGUCGAUUGGUCAGGAUAUGCCUGUCACGACGCGUGAUGCUAAAA”, the “apparent Kd” value reads like this: under setting [3], 382 nM; under setting [4], 187 nM.

Turning to “GUCCACAUGAGGAUCACCCAUGUGAGAAGGUUGGUUUUGUUGAGGUAGUGGUUUGCCUUGGUGGUAGAGGAUAUUGAUGGGUUA”, the “apparent Kd” value by setting is: under setting [1], 7.7 nM; under setting [2], 7.33 nM.

Take “GGUGCGUAUGUGAGGAUAUGCUGGUCCUUGGAUCAGCAGAAGGCACAUGAGGAUCACCCAUGUGGUGUCGUACG”: the “apparent Kd” value stood at 68.9 nM under setting [1] and 516 nM under setting [2].

With “AACAAUCUAUCUGAGGAUAUCAUGAAAAAAACAUGAGGAUCACCCAUGUGCAGGAAAACUGCAUAUGAGAAGGCAGAUAGAUUGA”, the “apparent Kd” value under setting [3] is 702 nM and the “apparent Kd” value under setting [4] came out at 27 nM.

Take “GUGCGUGGCUAGGAUAUUGUGGAGUUUAGUCAGCGAGAAGGAGCCACAUGAGGAUCACCCAUGUGGUGUUGCUC”: the “apparent Kd” value was found to be 40.5 nM under setting [1] and 101 nM under setting [2].

Consider “GCCUUAUUGGUCAGGAUAUACAUUUGUUACUCUUUGUAGAAGGGACAUGAGGAUCACCCAUGUACAUUACAUUC”, for which the “apparent Kd” value by setting is: under setting [1], 20.8 nM; under setting [2], 33.5 nM.

Turning to “AAAUUUAACGAAGGAUAUGGUUACAUGAGGAUCACCCAUGUGUGCCUUGUGAUGCUGAUUAAGUUCCAGAAGGUCGUAUACAUA”, the “apparent Kd” value reads like this: under setting [1], 84.8 nM; under setting [2], 234 nM.

On to “AUAAUUAUAUAUUUCACAAGAAUCAGAAGGCGUUACAUGAGGAUCACCCAUGUUUUGUAUAGUAACGAGGAUAUGAUAUGGAAA”, for which the “apparent Kd” value worked out at 15.2 nM under setting [1] and 14 nM under setting [2].

On to “GGGUUUGGAGGAUAUACAAUCCCGGGCCGAAAGGUUUGGGUACAUGAGGAUCACCCAUGUAGAAGGCCGGGCCC”, for which the “apparent Kd” value under setting [1] is 19.2 nM and the “apparent Kd” value under setting [2] came to 27.3 nM.

Consider “GUAUCAUACCAAGGAUAUUUAGGACUUUGAUAGACAUGAGGAUCACCCAUGUGGCGUUAGUCACGGGAGAAGGUGGUAUGAUAC”, for which the “apparent Kd” value under setting [3] worked out at 57.4 nM and the “apparent Kd” value under setting [4] worked out at 18.4 nM.

In the case of “AAUACAUGAGGAUCACCCAUGUUAUGUUCAAACAAUAUGAGUGAGGAUAUACUGAGUUAGUUAUGGUAGAAGGCACUGGGUUCA”, the “apparent Kd” value by setting is: under setting [3], 56.3 nM; under setting [4], 36.2 nM.

Consider “ACAUUAGUACCACAUGUAUUACAUGAGGAUCACCCAUGUUACUAGGAUAUGUAUUAGAAUUUACAACAGAAGGAGUUAUUAUGU”, for which the “apparent Kd” value reads like this: under setting [1], 17.2 nM; under setting [2], 17.1 nM.

As to “CUUGUGUUAGGAUAUGCGCCCUGCAAAAGCAGAGCCAGAGAGCAGAAGGAACAUGAGGAUCACCCAUGUGUGAC”, the “apparent Kd” value runs as follows: under setting [1], 67.5 nM; under setting [2], 61.3 nM.

In the case of “UUUAUGAAGCUUCGUCAAUACAGUUAGGAUAUGAGAGACAUGAGGAUCACCCAUGUGCAUGUUGAUUAGAAGGAACAAUUAUCU”, the “apparent Kd” value is 15.6 nM under setting [1] and 14.6 nM under setting [2].

As for “AAGGACAGAGGAUAUACAUAGAUACAGAUUCAUGUAGAACUACAUGAGGAUCACCCAUGUAGAAGGCUGUCCUA”, the “apparent Kd” value runs as follows: under setting [1], 30.7 nM; under setting [2], 285 nM.

For “AAUAAACAUGAGGAUCACCCAUGUCAGGAUAUCCUAAAUAAAAAAAUAUAAAGAAGAAGGAGAAGGGACUAAAA”, the “apparent Kd” value by setting is: under setting [1], 111 nM; under setting [2], 120 nM.

As for “GCGUAUUUAAGAUUUAUAAAACAGUCAGAAGGUGAUAAGACGACAUGAGGAUCACCCAUGUAAUUCAAGGAUAUGAAAAUGCGC”, the “apparent Kd” value runs as follows: under setting [3], 48.6 nM; under setting [4], 22.1 nM.

On to “UGUCGGAGCAGAGGAUAUUACAUGAGGAUCACCCAUGUAUGAACCAAUAGCUGGAACCAGCAAUGUAAGAAGGCUGCUCCGACA”, for which the “apparent Kd” value by setting is: under setting [1], 14.2 nM; under setting [2], 160 nM.

Consider “UGUUAGUAGACAGGAUAUUGAAUGUUAAGUAUUAACAUGAGGAUCACCCAUGUAUUUGAUUGGUACAAGAAGGGUCAUGUUUGU”, for which the “apparent Kd” value by setting is: under setting [3], 265 nM; under setting [4], 606 nM.

“GCGUACUGAGGAUAUACAUGAGGAUCACCCAUGUUUCACAGCAUAUGUGAAGUUUUUUGUAGAAGGCAGUAUGC”: the “apparent Kd” value under setting [1] was determined as 29.6 nM and the “apparent Kd” value under setting [2] came to 163 nM.

On to “UGUUUCUUGUAAGGAUAUACUAGCGAUAAGCUAGUAGAAGGUACUGUCUUUUGUAUCUCAUAUUUACAUGAGGAUCACCCAUGU”, for which the “apparent Kd” value under setting [3] was 9.41 nM and the “apparent Kd” value under setting [4] worked out at 8.07 nM.

Take “AAAAGCCAAGGAUAUACAUGAGGAUCACCCAUGUAAGAAAUGGGCGCUACCGUUCCGUGUAGAAGGUGGGAAAA”: the “apparent Kd” value under setting [1] came to 28.6 nM and the “apparent Kd” value under setting [2] was found to be 65 nM.

As for “GAGUUAGAGGGAGGAUAUUGAGAUAGGACACUACGAGAAGGCUUAUAAUAGAUAAACAUGAGGAUCACCCAUGUCAUGUAAUGG”, the “apparent Kd” value reads like this: under setting [1], 48.7 nM; under setting [2], 29.1 nM.

Take “GCAGCGCCUGACAUGAGGAUCACCCAUGUUAGAUUGUUAAGUCAGGAUAUAGUCUAGAAACUAGACUAGAAGGGAUUUGCUGCU”: the “apparent Kd” value came to 9.08 nM under setting [3] and 6.83 nM under setting [4].

On to “CCAUAAAAGAUCCAAAAUUACAACAUGAGGAUCACCCAUGUGCAGGAUAUCGUGAAAGUGAAGUACGAGAAGGGCAGACACUGC”, for which the “apparent Kd” value runs as follows: under setting [1], 145 nM; under setting [2], 166 nM.

For “CUUUAGUGAGGAUAUGUGGCUUCGAUCGUGAGAUCGAGGCUACAGAAGGCACAUGAGGAUCACCCAUGUUCCUG”, the “apparent Kd” value by setting is: under setting [1], 15.7 nM; under setting [2], 48.5 nM.

As for “UGCCUUGAGUAGAAGGGCUGUGCUGUGGCACUGAGUCCUCUCGACAUGAGGAUCACCCAUGUAGAGCAGGAUAUACUCGGAUAA”, the “apparent Kd” value reads like this: under setting [1], 5.78 nM; under setting [2], 7.3 nM.

As for “GGGUGGCGUAGAGGAUAUGUGUUACAUGAGGAUCACCCAUGUGCAUAUGAUGUUCGUGUGUCUGCAUAGAAGGCUACGUCGCUA”, the “apparent Kd” value runs as follows: under setting [3], 28.3 nM; under setting [4], 27.6 nM.

For the sequence “GACAAACAUGAGGAUCACCCAUGUUCAAACGAACAAGGAUAUGUGUGGAAACCGUACUAUACAGAAGGUGUCUGUC”, the “apparent Kd” value runs as follows: under setting [3], 36.5 nM; under setting [4], 37.7 nM.

For “UGCUGUGUCAGAGGAUAUACUCUAAUAAUCCAUUGCAAAUAGCGAUGGACAUGAGGAUCACCCAUGUAGAAGGCUGGCACAGCA”, the “apparent Kd” value was 70.2 nM under setting [1] and 152 nM under setting [2].

Take “UUUAAGUCAGGAUAUCGUUAAUUUAAUAAAUUAUUUUAAUUCGAGAAGGGACAUGAGGAUCACCCAUGUAAUUU”: the “apparent Kd” value reads like this: under setting [1], 33.2 nM; under setting [2], 48.6 nM.

For the sequence “ACAUGAGGAUCACCCAUGUUCACAUAGGAUAUUGAUUUUAUUGGUUUUAGAAUAGUAAUUAACCUCAAGAAGGAUGCCAGUUGU”, the “apparent Kd” value worked out at 11.1 nM under setting [3] and 9.31 nM under setting [4].
